In data set [1] the target is T1, Diacylglycerol lipase-alpha (Mus musculus, UniProt Q6WQJ1).
T1 sequence (Q6WQJ1 whole entry): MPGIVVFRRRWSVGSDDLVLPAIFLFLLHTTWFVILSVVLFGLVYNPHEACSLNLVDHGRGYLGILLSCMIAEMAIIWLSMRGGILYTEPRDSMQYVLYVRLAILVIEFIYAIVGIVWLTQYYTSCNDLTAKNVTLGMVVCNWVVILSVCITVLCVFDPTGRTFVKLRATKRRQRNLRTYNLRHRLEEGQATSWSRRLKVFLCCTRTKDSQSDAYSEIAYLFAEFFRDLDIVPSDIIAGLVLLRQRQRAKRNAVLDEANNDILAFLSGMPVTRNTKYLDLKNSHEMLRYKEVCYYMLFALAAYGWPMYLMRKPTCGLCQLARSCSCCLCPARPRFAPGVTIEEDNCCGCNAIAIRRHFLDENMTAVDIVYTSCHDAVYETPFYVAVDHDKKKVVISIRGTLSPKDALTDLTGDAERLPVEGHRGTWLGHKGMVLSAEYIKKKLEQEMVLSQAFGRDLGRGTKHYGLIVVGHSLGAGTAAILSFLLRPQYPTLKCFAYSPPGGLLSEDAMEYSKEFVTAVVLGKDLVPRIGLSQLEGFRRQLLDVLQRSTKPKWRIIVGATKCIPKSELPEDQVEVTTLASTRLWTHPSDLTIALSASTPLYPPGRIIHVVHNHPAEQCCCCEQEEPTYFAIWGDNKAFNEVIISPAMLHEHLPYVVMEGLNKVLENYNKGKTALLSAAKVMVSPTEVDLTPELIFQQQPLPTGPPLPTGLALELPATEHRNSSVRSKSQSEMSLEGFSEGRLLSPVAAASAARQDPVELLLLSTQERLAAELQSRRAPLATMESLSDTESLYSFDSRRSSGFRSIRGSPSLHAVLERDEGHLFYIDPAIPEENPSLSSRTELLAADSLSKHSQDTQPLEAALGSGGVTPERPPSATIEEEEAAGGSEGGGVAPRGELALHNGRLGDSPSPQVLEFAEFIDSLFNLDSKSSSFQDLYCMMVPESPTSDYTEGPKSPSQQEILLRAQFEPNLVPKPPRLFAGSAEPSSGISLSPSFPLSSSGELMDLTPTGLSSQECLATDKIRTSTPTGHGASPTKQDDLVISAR
The data set can be described thus: Inhibition of mouse DAGL-alpha expressed in HEK293T cell membranes assessed as inhibition constant without pre-incubation, measured continuously from t=0 with 600 uM PNP-butyrate by surrogate substrate assay.

Data set [2] addresses T1, Diacylglycerol lipase-alpha. The data set can be described thus: Inhibition of mouse DAGL-alpha expressed in HEK293T cell membranes pre-incubated for 20 mins before PNP-butyrate substrate addition and measured after 30 mins by surrogate substrate assay. The format is cell-based. The method, boiled down:
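mDAGL-α membrane fraction from transiently transfected HEK293T cells, at 0.05 μg/μL final, in 50 mM Hepes pH 7.2. Inhibitor in DMSO was preincubated 20 min, then PNP-butyrate was added (0.3 mM final; 5% DMSO final). After 30 min at 20 °C, OD was read at 420 nm. Background from 10 μM THL was subtracted and values normalized to DMSO control. Plates were kept if Z′ > 0.6. N = 2, n = 2.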

The nature of data set [3]: Dissociation constant, pKa of the compound. Format: physicochemical.
Data set [4] deals with T2, Diacylglycerol lipase-alpha (Mus musculus) (UniProt Q6WQJ1).
T2 sequence (whole entry): T1 sequence (Q6WQJ1 whole entry)
In words: Inhibition of mouse DAGL-alpha expressed in HEK293T cell membranes assessed as inactivation constant pre-incubated for 20 mins before PNP-butyrate substrate addition and measured after 30 mins by surrogate substrate assay. Format: cell-based.

For data set [5], the target named is T2, Diacylglycerol lipase-alpha (Mus musculus). The data set can be described thus: Inhibition of mouse DAGL-alpha expressed in HEK293T cell membranes assessed as inactivation constant measured continuously from t=0 without pre-incubation by kinetic PNP-butyrate substrate assay.

In the case of `Cc1ccc(-c2cnc3nc(C(=O)CCCCCc4ccccc4)oc3c2)cc1`, in data set [1], the Ki (in general, a measure of affinity in units of concentration, obtained from inhibition or displacement) is 0.23 nM. Further, the IC50 in data set [2] (read-out: pIC50 (converted)) is 2.51 nM.
For the compound `O=C(N1CCCC[C@@H]1Cc1ccccc1)n1ccc(C(O)(c2ccc(F)cc2)c2ccc(F)cc2)n1`, in data set [3], the pKa (as a rule, the negative logarithm of the acid dissociation constant) is 14.2. In data set [4], the Kinact was 0.08 min⁻¹. Besides, the Ki in data set [1] was determined as 10800 nM. In data set [2] (read-out: IC50), the IC50 stood at 210 nM.
Turning to `O=C(N1CCCC[C@@H]1Cc1ccccc1)n1ncc(C(O)(c2ccc(F)cc2)c2ccc(F)cc2)n1`, in data set [3], the pKa turned out to be 9.3. Besides, in data set [4], the Kinact worked out at 0.22 min⁻¹. The Ki in data set [1] was 10.4 nM. Also, in data set [2] (read-out: pIC50 (converted)), the IC50 is 3.02 nM.
For the compound `C#CCO[C@@H]1CC[C@H](Cc2ccccc2)N(C(=O)n2ncc(C(O)(c3ccc(F)cc3)c3ccc(F)cc3)n2)C1`, the Kinact in data set [5] was found to be 0.058 min⁻¹. Also, the Ki in data set [1] was determined as 0.27 nM. Besides, the IC50 in data set [2] (read-out: pIC50 (converted)) is less than 1 nM.
In data set [3], `O=C(N1CCCC[C@@H]1Cc1ccccc1)n1cnc(C(O)(c2ccc(F)cc2)c2ccc(F)cc2)c1` gave a pKa of 14.4. In data set [2] (read-out: pIC50 (converted)), the IC50 was more than 31600 nM.
In data set [3], `O=C(N1CCCC[C@@H]1Cc1ccccc1)n1cc(C(O)(c2ccc(F)cc2)c2ccc(F)cc2)nn1` displayed a pKa of 9.3. Besides, the Kinact in data set [4] is 0.32 min⁻¹. In data set [1], the Ki came out at 339 nM. The IC50 in data set [2] (read-out: pIC50 (converted)) was 3.8 nM.
In data set [3], `O=C(N1CCCC[C@@H]1Cc1ccccc1)n1cnc(C(O)(c2ccc(F)cc2)c2ccc(F)cc2)n1` had a pKa of 10. Further, the Kinact in data set [4] stood at 0.075 min⁻¹. In data set [1], the inhibition constant Ki was found to be 13800 nM. The IC50 in data set [2] (read-out: IC50) came to 3400 nM.
As to `O=C(N1CCCCC1Cc1ccccc1)n1cc(-c2ccc(-c3ccccc3)cc2)nn1` (stereo unspecified), the Kinact in data set [4] was 0.08 min⁻¹. Further, in data set [1], the Ki was 0.35 nM. In data set [2] (read-out: pIC50 (converted)), the IC50 was less than 1 nM.

Source of the values: ChEMBL document CHEMBL4373725, “Structure Kinetics Relationships and Molecular Dynamics Show Crucial Role for Heterocycle Leaving Group in Irreversible Diacylglycerol Lipase Inhibitors” (J Med Chem, 2019).
